Measured values reported in ChEMBL document CHEMBL4613291, “Structural Elucidation and Antimicrobial Characterization of Novel Diterpenoids from Fabiana densa var. ramulosa” (ACS Med Chem Lett, 2020).
Active and inactive are the calls of the source. The calls are words filed in the database; no cut-off is given here.

Assays:
Escherichia coli = assay: Antimicrobial activity against Escherichia coli ATCC 25922 assessed as reduction in bacterial growth at 16 to 64 uM incubated for 16 hrs by broth dilution method; assay type: functional, organism-based
Summary of the method: (§1)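 Bacterial growth was measured with the strain panel split into Gram-negative and Gram-positive groups. Growth is expressed as percentage of vehicle-treated control bacteria. Values are the mean of three independent experiments ± SEM. Each treated group was compared with control for significance (p < 0.05, 0.01, 0.0001). The highest concentration tested was 64 μM.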

Pseudomonas aeruginosa = assay: Antimicrobial activity against Pseudomonas aeruginosa ATCC 27853 assessed as reduction in bacterial growth at 16 to 64 uM incubated for 16 hrs by broth dilution method; assay type: functional, organism-based; summary of the method: as §1
Staphylococcus aureus [1] = assay: Antimicrobial activity against Staphylococcus aureus ATCC 25923 assessed as reduction in bacterial growth at 16 to 64 uM incubated for 16 hrs by broth dilution method; assay type: functional, organism-based; summary of the method: as §1
[2] = tested on: Staphylococcus epidermidis; assay: Antimicrobial activity against Staphylococcus epidermidis ATCC 12228 assessed as reduction in bacterial growth at 16 to 64 uM incubated for 16 hrs by broth dilution method; assay type: functional, organism-based; summary of the method: as §1
Priestia megaterium [3] = assay: Antimicrobial activity against Bacillus megaterium Bm11 assessed as reduction in bacterial growth at 16 to 64 uM incubated for 16 hrs by broth dilution method; assay type: functional, organism-based; summary of the method: as §1
Bacillus thuringiensis [4] = assay: Antimicrobial activity against Bacillus thuringiensis B15 assessed as reduction in bacterial growth at 16 to 64 uM incubated for 16 hrs by broth dilution method; assay type: functional, organism-based; summary of the method: as §1
HaCaT = assay: Cytotoxicity against human HaCaT cells assessed as reduction in cell viability at 16 to 64 uM incubated for 24 hrs by MTT assay; assay type: cell-based
Summary of the method: (§2)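 Human immortalized keratinocytes (HaCaT) were exposed for 24 h across 16–64 μM. Metabolically active cells were read by MTT and calculated as a percentage of vehicle-treated cells. Values are the mean of three independent experiments ± SEM.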

Bacillus thuringiensis [5] = assay: Antimicrobial activity against Bacillus thuringiensis B15 assessed as reduction in bacterial growth at 64 uM incubated for 16 hrs by broth dilution method relative to control; assay type: functional; conditions: B15, 16 h; summary of the method: as §1
Priestia megaterium [6] = assay: Antimicrobial activity against Bacillus megaterium Bm11 assessed as reduction in bacterial growth at 16 to 64 uM incubated for 16 hrs by broth dilution method relative to control; assay type: functional; summary of the method: as §1
[7] = Cytotoxicity against human HaCaT cells assessed as reduction in cell viability at 64 uM incubated for 24 hrs by MTT assay relative to control; assay type: cell-based; conditions: read-out: INH; summary of the method: as §2
[8] = tested on: Staphylococcus epidermidis; assay: Antimicrobial activity against Staphylococcus epidermidis ATCC 12228 assessed as reduction in bacterial growth at 64 uM incubated for 16 hrs by broth dilution method relative to control; assay type: functional; conditions: ATCC 12228, 16 h; summary of the method: as §1
Staphylococcus aureus [9] = assay: Antimicrobial activity against Staphylococcus aureus ATCC 25923 assessed as reduction in bacterial growth at 64 uM incubated for 16 hrs by broth dilution method relative to control; assay type: functional; conditions: ATCC 25923, 16 h; summary of the method: as §1

| SMILES | inhibition (Escherichia coli) | inhibition (Pseudomonas aeruginosa) | inhibition (Staphylococcus aureus [1]) | inhibition [2] | inhibition (Priestia megaterium [3]) | inhibition (Bacillus thuringiensis [4]) | Activity (HaCaT) | inhibition at 64 µM (Bacillus thuringiensis [5]) [%] | inhibition (INH) (Priestia megaterium [6]) [%] | cytotoxicity at 24 h, 64 µM [7] [%] | inhibition at 64 µM [8] [%] | inhibition at 64 µM (Staphylococcus aureus [9]) [%] |
| --- | --- | --- | --- | --- | --- | --- | --- | --- | --- | --- | --- | --- |
| C[C@]12C=C[C@@]3(CC[C@@H]4[C@@](C)(COC(=O)CC(=O)OC[C@@]5(C)CCC[C@]6(C)[C@@H]5CC[C@@]57C=C[C@@](C)(CC[C@H]56)C7)CCC[C@@]4(C)[C@@H]3CC1)C2 | inactive | inactive | inactive | inactive | inactive | inactive | – | – | – | – | – | – |
| C[C@]12C=C[C@@]3(CC[C@@H]4[C@@](C)(CO)CCC[C@@]4(C)[C@@H]3CC1)C2 | inactive | inactive | inactive | inactive | inactive | inactive | Non-Toxic | – | – | – | – | – |
| C[C@]12C=C[C@@]3(CC[C@@H]4[C@@](C)(COC(=O)CC(=O)O)CCC[C@@]4(C)[C@@H]3CC1)C2 | – | – | Active | Active | Active | Active | – | > 70 | >70 | 14 | – | – |
| C[C@]12C=C[C@@]3(CC[C@@H]4[C@@](C)(COC(=O)CCC(=O)O)CCC[C@@]4(C)[C@@H]3CC1)C2 | – | – | – | – | – | – | – | 100 | 80 | 20 | 80 | 40 |
| C[C@]12C=C[C@@]3(CC[C@@H]4[C@@](C)(COC(=O)C(=O)OC[C@@]5(C)CCC[C@]6(C)[C@@H]5CC[C@@]57C=C[C@@](C)(CC[C@H]56)C7)CCC[C@@]4(C)[C@@H]3CC1)C2 | inactive | inactive | inactive | inactive | inactive | inactive | – | – | – | – | – | – |
| C[C@]12C=C[C@@]3(CC[C@@H]4[C@@](C)(COC(=O)CCC(=O)OC[C@@]5(C)CCC[C@]6(C)[C@@H]5CC[C@@]57C=C[C@@](C)(CC[C@H]56)C7)CCC[C@@]4(C)[C@@H]3CC1)C2 | inactive | inactive | inactive | inactive | inactive | inactive | – | – | – | – | – | – |
| C[C@]12C=C[C@@]3(CC[C@@H]4[C@@](C)(COC(=O)C(=O)O)CCC[C@@]4(C)[C@@H]3CC1)C2 | – | – | – | – | – | – | – | 50 | – | 36 | 50 | 40 |
